Assay outcomes as filed in PubChem BioAssay.
DNMT1 block: inhibitors of human DNMT1. 360,000 compounds, 0.83% hits. DNMT1 molecular beacon, Hinp1I cleavage, fluorescence. inhibition (reported as % activation of signal), % at 10 µM. P26358; in the data active = inhibition above about 50%
LMPTP block: blocks human LMPTP phosphatase. recombinant LMPTP-A, OMFP fluorogenic substrate, fluorescence intensity. inhibition, % at 20 µM. 360,000 compounds, 0.22% hits. AID 651560;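 active = compounds that cut the enzyme signal by at least half of the control window in the single-dose screen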
Target sequence (P24666 whole entry, looked up): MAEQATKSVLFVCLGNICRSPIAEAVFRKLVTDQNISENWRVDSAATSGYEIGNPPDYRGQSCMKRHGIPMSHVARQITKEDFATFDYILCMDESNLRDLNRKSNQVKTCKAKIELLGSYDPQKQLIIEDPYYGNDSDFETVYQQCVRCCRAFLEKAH
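material = LMPTP-A | quantity = 0.625 nM enzyme | reagent = OMFP substrate, 400 µM final | buffer or medium = Bis-Tris pH 6.0, DTT, detergent | detection = endpoint fluorescence intensity from OMFP dephosphorylation | dosing = single 20 µM dose | read-out basis = % inhibition relative to no-enzyme and uninhibited control wells | control set = no-enzyme and uninhibited controls | timing = 50 min at room temperature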
Scp1 inh: inhibitors of human Scp-1 phosphatase; Q9GZU7; Recombinant Scp1, phosphopeptide, malachite green phosphate absorbance; inhibition, % at 20 µM; 340,000 compounds, 0.88% hits; AID 493091;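 active = inhibition above about 50% at 20 µM, limit read from the data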
Target sequence (Q9GZU7 76-261 limits assumed): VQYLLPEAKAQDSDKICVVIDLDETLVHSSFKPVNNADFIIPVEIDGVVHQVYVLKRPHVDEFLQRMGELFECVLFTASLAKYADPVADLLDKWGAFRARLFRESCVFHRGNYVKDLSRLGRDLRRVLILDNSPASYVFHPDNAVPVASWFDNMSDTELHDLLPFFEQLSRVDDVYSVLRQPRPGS
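System: truncated SCP-1 phosphatase (76-261aa); medium: Tris acetate buffer pH 5.5 with MgCl2 and Tween-20; incubation: 45 min room-temperature reaction, 5 min colour, 30 min stabiliser; compound: single 20 µM dose, 1% DMSO; reagent: Phosphorylated 17-residue peptide substrate; read-out: % inhibition at 20 µM; technique: colorimetric free-phosphate detection, absorbance 630 nm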
SUMO1 PPI mod: alters human SUMO1 binding to SIM partners | P63165 | SUMO1 binding to a labelled peptide, TR-FRET, 1 h | inhibition, % at 20 µM | 360,000 compounds, 0.33% hits | AID 602429; in the data active = inhibition above about 37%
Target sequence (P63165 whole entry, looked up): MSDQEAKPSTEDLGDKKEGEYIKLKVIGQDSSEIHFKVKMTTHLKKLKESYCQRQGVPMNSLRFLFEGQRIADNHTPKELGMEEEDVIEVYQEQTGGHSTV
STEP inh: STEP (human) phosphatase inhibition | P54829 | recombinant STEP, OMFP fluorogenic substrate, fluorescence | inhibition, % at 20 µM | 360,000 compounds, 0.25% hits;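 active = inhibition at 20 µM, scaled per plate between control wells, above about 37%, limit read from the data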
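medium = Bis-Tris buffer pH 6.0, 2.5 mM DTT, 0.005% Tween 20 | test system = STEP (striatal-enriched tyrosine phosphatase) enzyme, cell-free | measure = normalized % inhibition | compound dosing = 20 µM, 1% DMSO | also added = 25 µM OMFP | schedule = reaction 20 min, ambient temperature | measured by = fluorescence read at 480 nm ex / 540 nm em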
F508del corr: CFTR F508del correction in bronchial cells. CFBE cells, YFP halide quenching; stimulated with forskolin plus potentiator P3; % fluorescence drop versus neutral controls. activity (quench increase), % at 7.58 µM. 350,000 compounds, 0.36% hits;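 active = mean added fluorescence quench of at least 8% versus neutral control, with both replicates also reaching 8%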;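 also: cells transiently co-express mutant CFTR-F508del with the halide-sensitive YFP; corrector assay measuring rescue of mutant channel to the surface after 24 h compound exposure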
Scp-1 conf: confirmation of human Scp-1 phosphatase inhibitors. shares compounds with Scp1 inh. recombinant SCP-1 catalytic domain, phosphate release, malachite green absorbance. inhibition, % at 20 µM. 2,500 compounds, 61% hits
MG interference: interferes with malachite green readout, flagging false Scp-1 hits | AID 540313 | apparent inhibition (interference), % at 20 µM | Colorimetric interference counterscreen, malachite green absorbance 630 nm | shares compounds with Scp1 inh | 2,500 tested, under 10 active;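 also: compounds added after enzyme reaction finished so only phosphate colour detection is probed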
Scp-1 Tm shift: binds human Scp-1, shifting its melting temperature; shares compounds with Scp1 inh; Recombinant SCP1, Sypro Orange thermal shift Tm; thermal shift relative to vanadate control, % at 40 µM; 1,500 compounds, 25% hits; AID 540329;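 active = substances whose mean melting-temperature shift, as a percentage of the reference inhibitor's shift, reaches about 5.3%, limit read from the data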
Each line names hits and unclear results; the compound was inactive in the other large screens (follow-up assays come after a bar, where shown). In the library only some 1.6% were active in any assay of this set; here they are far more common.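 The calls were made as follows, unless noted: active = inhibition of at least 30% at 20 µM; inactive = the rest.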

Cc1sc2ncnc(SCC(=O)Nc3ncccc3O)c2c1C	Scp1 inh 59 | Scp-1 conf 72 | MG interference inactive | Scp-1 Tm shift 9.8
CO[C@@H]1CN(C)C(=O)c2cc(NS(C)(=O)=O)ccc2OC[C@H](C)N(CC2CCOCC2)C[C@@H]1C	none (no result: DNMT1 block, LMPTP block, Scp1 inh, SUMO1 PPI mod, STEP inh)
CC(=O)c1c(C)[nH]c(C(=O)Nc2cccc3ccccc23)c1C	none
Cn1cnc(C(=O)N2CCN(c3ccccc3)CC2)c1C(=O)N1CCN(c2ccccc2)CC1	Scp1 inh 96 | Scp-1 conf 84 | MG interference inactive | Scp-1 Tm shift inactive
COc1ccccc1C#Cc1cnc2c(c1)C(=O)N([C@@H](C)CO)C[C@H](C)[C@@H](CN(C)C)O2	none (no result: DNMT1 block, LMPTP block, Scp1 inh, SUMO1 PPI mod, STEP inh)
CCCC#Cc1ccc2c(c1)[C@@H]1[C@@H](CCN1S(=O)(=O)c1ccccc1C)[C@@H](CO)N2	none (no result: DNMT1 block, LMPTP block, Scp1 inh, SUMO1 PPI mod, STEP inh)
C[C@H](CO)N1C[C@H](C)[C@@H](CN(C)Cc2ccc(Cl)c(Cl)c2)Oc2c(NC(=O)c3ccncc3)cccc2C1=O	Scp1 inh 54 | Scp-1 conf inactive | MG interference inactive
CC(C)c1ccc(NS(=O)(=O)c2ccc3c(c2)oc(=O)n3C)cc1	none | Scp-1 conf inactive | MG interference inactive
N#CCSc1nc2ccccc2c(=O)n1CCCC(=O)NCc1ccco1	none
C[C@H](CO)N1C[C@H](C)[C@@H](CN(C)C(=O)NC2CCCCC2)Oc2cc(C#Cc3cccc(F)c3)ccc2S1(=O)=O	none (no result: DNMT1 block, LMPTP block, Scp1 inh, SUMO1 PPI mod, STEP inh)
CCC(C)c1ccccc1NC(=O)c1[nH]c(C)c(C(C)=O)c1C (stereo unspecified)	Scp1 inh 54 | Scp-1 conf inactive | MG interference inactive
CCN1C(=NCc2cc(OC)c(OC)c(OC)c2)N[C@@H](c2ccccc2)C(C(=O)OC)=C1C	Scp1 inh 54.2 (no result: F508del corr) | Scp-1 conf inactive | MG interference inactive
Cn1cnc(C(=O)N2CCN(C(=O)OC(C)(C)C)CC2)c1C(=O)N1CCN(C(=O)OC(C)(C)C)CC1	none
Cc1noc(C)c1NC(=O)N(C)C[C@H]1Oc2c(NC(=O)c3ccncc3)cccc2C(=O)N([C@H](C)CO)C[C@@H]1C	Scp1 inh 61 | Scp-1 conf inactive | MG interference inactive
O=C(CCCCCn1c(SCc2ccncc2)nc2ccccc2c1=O)NCc1ccco1	Scp1 inh 56.0 (no result: F508del corr) | Scp-1 conf 32.3 | MG interference inactive | Scp-1 Tm shift inactive
CCOC(=O)C1=C(C)Nc2ccccc2N/C1=N\S(=O)(=O)c1cc(C(=O)O)ccc1Cl	Scp1 inh 50.3 | Scp-1 conf 40.9 | MG interference inactive | Scp-1 Tm shift inactive
